In the M2OR odorant receptor database:
Numbering of substitutions follows the chain as printed.

Key:
Settings in all cases: stereoisomer not certain
OR2T34 (Homo sapiens) = biological target: T1, OR2T34 (Homo sapiens) (UniProt Q8NGX1)
T1 sequence (whole entry): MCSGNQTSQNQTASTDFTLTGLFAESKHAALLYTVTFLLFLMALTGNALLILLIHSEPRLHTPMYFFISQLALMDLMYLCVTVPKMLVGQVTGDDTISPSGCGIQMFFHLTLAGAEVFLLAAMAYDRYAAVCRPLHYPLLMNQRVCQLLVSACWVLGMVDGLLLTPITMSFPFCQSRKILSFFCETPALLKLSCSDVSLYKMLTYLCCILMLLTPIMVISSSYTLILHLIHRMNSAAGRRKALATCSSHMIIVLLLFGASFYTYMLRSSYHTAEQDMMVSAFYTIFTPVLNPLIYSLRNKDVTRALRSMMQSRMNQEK
Procedure, shortened: (§1)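 Values were gathered from published papers (main text and supplementary material), with extra details requested from the original authors when needed, and checked for typos and inconsistencies. Each receptor–molecule pair is called responsive (active) if the original authors judged the measured signal statistically different from baseline, and non-responsive (inactive) otherwise. Assay methods varied by source, often transient mammalian cell-line luciferase assays. Recorded details include cell line, G-protein, co-transfected protein and tags.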

OR2T4 (Homo sapiens) = biological target: T2, OR2T4 (Homo sapiens) (UniProt Q8NH00)
T2 sequence (whole entry): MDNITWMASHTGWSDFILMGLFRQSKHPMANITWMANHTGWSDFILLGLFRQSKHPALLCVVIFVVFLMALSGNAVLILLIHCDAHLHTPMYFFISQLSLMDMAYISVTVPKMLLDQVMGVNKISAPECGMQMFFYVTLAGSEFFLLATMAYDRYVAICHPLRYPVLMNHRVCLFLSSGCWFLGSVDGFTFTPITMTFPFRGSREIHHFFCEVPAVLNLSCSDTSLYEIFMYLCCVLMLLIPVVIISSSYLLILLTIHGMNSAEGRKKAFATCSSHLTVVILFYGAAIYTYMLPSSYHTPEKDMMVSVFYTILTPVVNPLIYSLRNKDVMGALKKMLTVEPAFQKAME
Procedure, shortened: as §1

OR2W1 (Homo sapiens) = biological target: T3, OR2W1 (Homo sapiens) (UniProt Q9Y3N9)
T3 sequence (whole entry): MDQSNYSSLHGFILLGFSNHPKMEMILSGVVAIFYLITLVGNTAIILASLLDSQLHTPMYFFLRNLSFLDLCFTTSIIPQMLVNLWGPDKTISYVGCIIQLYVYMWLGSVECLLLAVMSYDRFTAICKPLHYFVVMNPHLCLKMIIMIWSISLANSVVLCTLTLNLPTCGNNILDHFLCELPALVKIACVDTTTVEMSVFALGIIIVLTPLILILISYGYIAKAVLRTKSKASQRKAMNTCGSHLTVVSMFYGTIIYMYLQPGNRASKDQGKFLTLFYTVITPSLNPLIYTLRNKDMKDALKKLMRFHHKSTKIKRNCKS
Procedure, shortened: as §1

OR2T3 R298C = system: T4, OR2T3 R298C
T4 sequence (whole entry): T1 sequence (whole entry) with H109Y, M202T, T204M, T214A, R239H, R267P, R298C
Procedure, shortened: as §1

OR2T3 Y109H = system: T5, OR2T3 Y109H
T5 sequence (whole entry): T1 sequence (whole entry) with M202T, T204M, T214A, R239H, R267P
Procedure, shortened: as §1

OR2T33 (Homo sapiens) = biological target: T6, OR2T33 (Homo sapiens) (UniProt Q8NG76)
T6 sequence (whole entry): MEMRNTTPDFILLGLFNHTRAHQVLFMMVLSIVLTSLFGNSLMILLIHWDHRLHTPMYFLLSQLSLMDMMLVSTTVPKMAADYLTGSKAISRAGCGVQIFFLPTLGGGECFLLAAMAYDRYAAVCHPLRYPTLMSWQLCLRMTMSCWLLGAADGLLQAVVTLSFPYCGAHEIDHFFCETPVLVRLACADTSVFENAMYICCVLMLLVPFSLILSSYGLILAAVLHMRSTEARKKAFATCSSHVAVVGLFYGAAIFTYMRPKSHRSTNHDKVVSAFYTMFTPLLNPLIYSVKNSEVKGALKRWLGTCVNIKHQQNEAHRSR
Procedure, shortened: as §1

OR2T35 (Homo sapiens) = biological target: T7, OR2T35 (Homo sapiens) (UniProt Q8NGX2)
T7 sequence (whole entry): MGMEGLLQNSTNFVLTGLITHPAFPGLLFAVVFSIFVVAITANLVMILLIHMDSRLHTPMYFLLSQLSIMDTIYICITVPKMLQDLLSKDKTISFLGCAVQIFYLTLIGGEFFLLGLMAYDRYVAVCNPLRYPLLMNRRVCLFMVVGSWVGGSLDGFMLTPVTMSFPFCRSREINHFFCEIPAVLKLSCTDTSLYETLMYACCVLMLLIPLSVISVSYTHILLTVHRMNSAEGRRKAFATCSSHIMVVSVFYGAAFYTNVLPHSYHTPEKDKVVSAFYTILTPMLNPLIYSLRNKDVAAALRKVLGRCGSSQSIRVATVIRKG
Procedure, shortened: as §1

OR2T5 (Homo sapiens) = biological target: T8, OR2T5 (Homo sapiens) (UniProt Q6IEZ7)
T8 sequence (whole entry): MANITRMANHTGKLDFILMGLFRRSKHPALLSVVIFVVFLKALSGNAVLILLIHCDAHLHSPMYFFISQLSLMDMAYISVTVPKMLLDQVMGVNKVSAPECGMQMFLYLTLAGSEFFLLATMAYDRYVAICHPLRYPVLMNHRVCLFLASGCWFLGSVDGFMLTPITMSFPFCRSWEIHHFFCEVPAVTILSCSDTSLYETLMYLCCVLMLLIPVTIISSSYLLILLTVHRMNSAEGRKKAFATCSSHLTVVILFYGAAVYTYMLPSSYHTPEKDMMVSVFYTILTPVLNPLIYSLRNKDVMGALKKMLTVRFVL
Procedure, shortened: as §1

OR2T5 K13R K41M G45E = system: T9, OR2T5 K13R K41M G45E
T9 sequence (whole entry): T8 sequence (whole entry) with K13R, K41M, G45E
Procedure, shortened: as §1

OR2T5 K13R L134F = system: T10, OR2T5 K13R L134F
T10 sequence (whole entry): T8 sequence (whole entry) with K13R, L134F
Procedure, shortened: as §1

OR2T6 (Homo sapiens) = biological target: T11, OR2T6 (Homo sapiens) (UniProt Q8NHC8)
T11 sequence (whole entry): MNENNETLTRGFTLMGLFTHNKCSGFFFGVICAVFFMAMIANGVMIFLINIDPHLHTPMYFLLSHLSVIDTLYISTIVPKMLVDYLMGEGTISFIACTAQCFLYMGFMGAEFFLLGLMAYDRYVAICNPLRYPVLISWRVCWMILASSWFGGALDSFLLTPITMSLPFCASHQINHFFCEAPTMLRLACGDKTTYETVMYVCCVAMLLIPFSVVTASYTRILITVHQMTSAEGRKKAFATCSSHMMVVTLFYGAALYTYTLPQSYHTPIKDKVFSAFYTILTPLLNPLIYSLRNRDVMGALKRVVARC
Procedure, shortened: as §1

OR2T6 C23G = system: T12, OR2T6 C23G
T12 sequence (whole entry): T11 sequence (whole entry) with C23G
Procedure, shortened: as §1

OR2T7 = system: T13, OR2T7
T13 sequence (whole entry): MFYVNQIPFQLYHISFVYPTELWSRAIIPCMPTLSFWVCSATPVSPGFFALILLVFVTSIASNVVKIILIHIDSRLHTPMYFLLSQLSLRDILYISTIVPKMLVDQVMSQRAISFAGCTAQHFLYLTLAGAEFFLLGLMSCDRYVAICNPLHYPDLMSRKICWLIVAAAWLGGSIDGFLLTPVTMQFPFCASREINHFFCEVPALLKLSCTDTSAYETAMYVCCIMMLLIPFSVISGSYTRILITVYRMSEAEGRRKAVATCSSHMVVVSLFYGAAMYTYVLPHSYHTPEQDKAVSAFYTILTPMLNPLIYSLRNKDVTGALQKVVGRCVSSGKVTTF
Procedure, shortened: as §1

OR2T8 (Homo sapiens) = biological target: T14, OR2T8 (Homo sapiens) (UniProt A6NH00)
T14 sequence (whole entry): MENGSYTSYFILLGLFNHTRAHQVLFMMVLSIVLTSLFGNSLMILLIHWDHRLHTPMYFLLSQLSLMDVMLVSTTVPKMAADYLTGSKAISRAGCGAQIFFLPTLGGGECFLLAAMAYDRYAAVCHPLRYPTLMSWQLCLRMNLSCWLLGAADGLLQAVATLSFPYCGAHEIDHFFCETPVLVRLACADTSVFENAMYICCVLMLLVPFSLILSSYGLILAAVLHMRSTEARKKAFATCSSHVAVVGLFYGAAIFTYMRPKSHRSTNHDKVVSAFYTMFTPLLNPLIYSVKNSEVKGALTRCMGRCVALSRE
Procedure, shortened: as §1

OR2V1 (Homo sapiens) = biological target: T15, OR2V1 (Homo sapiens) (UniProt Q8NHB1)
T15 sequence (whole entry): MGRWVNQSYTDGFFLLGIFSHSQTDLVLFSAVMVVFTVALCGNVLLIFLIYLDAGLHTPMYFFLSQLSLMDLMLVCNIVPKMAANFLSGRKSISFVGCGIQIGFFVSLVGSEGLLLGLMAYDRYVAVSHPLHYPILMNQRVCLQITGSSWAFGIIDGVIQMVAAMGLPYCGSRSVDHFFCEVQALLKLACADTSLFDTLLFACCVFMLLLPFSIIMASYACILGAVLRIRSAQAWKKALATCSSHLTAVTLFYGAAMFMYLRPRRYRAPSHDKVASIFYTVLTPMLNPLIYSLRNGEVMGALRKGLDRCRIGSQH
Procedure, shortened: as §1

OR2V2 (Homo sapiens) = biological target: T16, OR2V2 (Homo sapiens) (UniProt Q96R30)
T16 sequence (whole entry): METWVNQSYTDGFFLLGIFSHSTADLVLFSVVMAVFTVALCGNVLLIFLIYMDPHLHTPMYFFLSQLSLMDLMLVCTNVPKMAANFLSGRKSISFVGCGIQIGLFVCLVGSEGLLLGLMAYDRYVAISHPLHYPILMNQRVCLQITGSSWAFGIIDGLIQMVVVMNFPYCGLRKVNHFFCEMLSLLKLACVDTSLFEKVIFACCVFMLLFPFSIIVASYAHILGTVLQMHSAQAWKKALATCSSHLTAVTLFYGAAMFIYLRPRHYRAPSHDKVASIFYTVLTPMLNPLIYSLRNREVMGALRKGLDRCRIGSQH
Procedure, shortened: as §1

OR2W1 G96V = system: T17, OR2W1 G96V
T17 sequence (whole entry): T3 sequence (whole entry) with G96V
Procedure, shortened: as §1

OR2T7 (Homo sapiens) = biological target: T18, OR2T7 (Homo sapiens) (UniProt P0C7T2)
T18 sequence (whole entry): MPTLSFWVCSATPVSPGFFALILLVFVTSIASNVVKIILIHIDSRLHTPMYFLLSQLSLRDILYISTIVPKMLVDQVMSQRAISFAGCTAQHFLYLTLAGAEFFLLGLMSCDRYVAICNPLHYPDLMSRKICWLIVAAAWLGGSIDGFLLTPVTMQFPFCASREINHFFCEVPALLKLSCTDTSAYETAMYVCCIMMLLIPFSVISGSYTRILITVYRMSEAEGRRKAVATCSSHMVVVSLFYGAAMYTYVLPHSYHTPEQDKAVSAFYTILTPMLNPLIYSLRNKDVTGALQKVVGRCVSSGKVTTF
Procedure, shortened: as §1

OR2W1 [1] = system: T19, OR2W1
T19 sequence (whole entry): T3 sequence (whole entry) with D296N
Procedure, shortened: as §1

OR2W1 [2] = system: T20, OR2W1; remark: listed apart in the source
T20 sequence (whole entry): T3 sequence (whole entry) with M81V
Procedure, shortened: as §1

Measured: odorant receptor agonist call

COC1CC2CC1C1CC(C=O)CC21 (configuration not stated)
inactive: OR2T34 (Homo sapiens)

CC1=CCC2CC1C2(C)C (configuration not stated)
inactive: OR2T34 (Homo sapiens) | OR2W1 (Homo sapiens)
active: OR2T4 (Homo sapiens)

CCC1OC(=O)C(O)=C1C (configuration not stated)
not listed: OR2T7 (Homo sapiens) | OR2W1 [1] | OR2W1 [2]
inactive: all other assays above

CCCC(C)C(=O)OCC (configuration not stated)
inactive: OR2T34 (Homo sapiens)

CC1=NC(C)C(C)S1 (configuration not stated)
not listed: OR2T7 (Homo sapiens) | OR2W1 [1] | OR2W1 [2]
inactive: all other assays above

COc1ccc(C)cc1
inactive: OR2T34 (Homo sapiens)

CCCCCC(=O)C(C)C(C)=O (configuration not stated)
active: OR2W1 [1] | OR2W1 [2]
not listed: OR2T3 R298C | OR2T3 Y109H | OR2T5 K13R K41M G45E | OR2T5 K13R L134F | OR2T6 C23G | OR2T7 | OR2W1 G96V
inactive: all other assays above

CC(C)(C)C1CCCCC1OCCCCO (configuration not stated)
inactive: OR2T34 (Homo sapiens)

Cc1cnc(C)c(C)n1
not listed: OR2T7 (Homo sapiens) | OR2W1 [1] | OR2W1 [2]
inactive: all other assays above

CC1CC(C)(c2ccccc2)CO1 (configuration not stated)
inactive: OR2T34 (Homo sapiens)

CCCCCCC=CCCC=O
not listed: OR2T5 K13R L134F | OR2T7 | OR2W1 [1] | OR2W1 [2]
inactive: all other assays above

CC=CC(=O)C1C(C)=CCCC1(C)C (configuration not stated)
active: OR2T34 (Homo sapiens)

C=CC(C)(CCC=C(C)C)OC(C)=O (configuration not stated)
inactive: OR2T34 (Homo sapiens)

CCC(S)C(C)CO (configuration not stated)
inactive: OR2T33 (Homo sapiens) | OR2T34 (Homo sapiens) | OR2T35 (Homo sapiens) | OR2T4 (Homo sapiens) | OR2T5 (Homo sapiens) | OR2T6 (Homo sapiens) | OR2T7 (Homo sapiens) | OR2T8 (Homo sapiens) | OR2V1 (Homo sapiens) | OR2V2 (Homo sapiens) | OR2W1 (Homo sapiens)

C=CCOC(=O)COCCC(C)C
inactive: OR2T34 (Homo sapiens)

CC(C)=CCCC(C)=CCO
inactive: OR2T34 (Homo sapiens) | OR2T4 (Homo sapiens) | OR2W1 (Homo sapiens) | OR2W1 [2]

Cc1ccc(C(C)C)cc1O
inactive: OR2T34 (Homo sapiens)
